According to ChEMBL document CHEMBL4038305, “Benzoxaborole Antimalarial Agents. Part 5. Lead Optimization of Novel Amide Pyrazinyloxy Benzoxaboroles and Identification of a Preclinical Candidate” (J Med Chem, 2017):

What was measured:
Format in all cases: functional
Plasmodium berghei [1] = experiment: Antimalarial activity against Plasmodium berghei infected in Swiss Webster mouse assessed as mouse survival rate at 33 mg/kg administered once daily via oral gavage for 4 consecutive days beginning 1 hr after infection measured on day 10 post infection relative to control
How it was run: (§1)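 P. berghei-infected erythrocytes taken from a previously infected mouse were injected intraperitoneally. Oral dosing, once daily for 4 consecutive days, began 1 h after infection, in polyethylene glycol 300/propylene glycol/water (55/25/20 by weight). Chloroquine at 30 mg/kg was the positive control, with a vehicle-only group. Percent survival was recorded daily from day 4 to day 20.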

Plasmodium berghei [2] = experiment: Antimalarial activity against Plasmodium berghei infected in Swiss Webster mouse assessed as mouse survival rate at 33 mg/kg administered once daily via oral gavage for 4 consecutive days beginning 1 hr after infection measured on day 5 post infection relative to control; how it was run: as §1
Plasmodium berghei [3] = experiment: Antimalarial activity against Plasmodium berghei infected in Swiss Webster mouse assessed as mouse survival rate at 11 mg/kg administered once daily via oral gavage for 4 consecutive days beginning 1 hr after infection measured on day 6 post infection relative to control; how it was run: as §1
Plasmodium berghei [4] = experiment: Antimalarial activity against Plasmodium berghei infected in Swiss Webster mouse assessed as mouse survival rate at 33 mg/kg administered once daily via oral gavage for 4 consecutive days beginning 1 hr after infection measured on day 6 post infection relative to control; how it was run: as §1
Plasmodium berghei [5] = experiment: Antimalarial activity against Plasmodium berghei infected in Swiss Webster mouse assessed as mouse survival rate at 33 mg/kg administered once daily via oral gavage for 4 consecutive days beginning 1 hr after infection measured on day 8 post infection relative to control; how it was run: as §1
Plasmodium berghei [6] = experiment: Antimalarial activity against Plasmodium berghei infected in Swiss Webster mouse assessed as mouse survival rate at 1.2 mg/kg administered once daily via oral gavage for 4 consecutive days beginning 1 hr after infection measured on day 6 post infection relative to control
How it was run: (§2)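 Mice given an intraperitoneal injection of P. berghei-infected erythrocytes taken from a previously infected animal. Oral dosing once daily for 4 consecutive days, starting 1 h after infection. Vehicle: polyethylene glycol 300/propylene glycol/water (weight ratio 55/25/20). Percent survival recorded daily from day 4 to day 20. Chloroquine 30 mg/kg and vehicle-only groups served as controls.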

Plasmodium berghei [7] = experiment: Antimalarial activity against Plasmodium berghei infected in Swiss Webster mouse assessed as mouse survival rate at 3.7 mg/kg administered once daily via oral gavage for 4 consecutive days beginning 1 hr after infection measured on day 6 post infection relative to control; how it was run: as §1
Plasmodium berghei [8] = experiment: Antimalarial activity against Plasmodium berghei infected in Swiss Webster mouse assessed as mouse survival rate at 33 mg/kg administered once daily via oral gavage for 4 consecutive days beginning 1 hr after infection measured on day 4 post infection relative to control; how it was run: as §1
Plasmodium berghei [9] = experiment: Antimalarial activity against Plasmodium berghei infected in Swiss Webster mouse assessed as mouse survival rate at 100 mg/kg administered once daily via oral gavage for 4 consecutive days beginning 1 hr after infection measured on day 6 post infection relative to control; how it was run: as §2
Plasmodium berghei [10] = experiment: Antimalarial activity against Plasmodium berghei infected in Swiss Webster mouse assessed as mouse survival rate at 33 mg/kg administered once daily via oral gavage for 4 consecutive days beginning 1 hr after infection measured on day 9 post infection relative to control; how it was run: as §1
Plasmodium berghei [11] = experiment: Antimalarial activity against Plasmodium berghei infected in Swiss Webster mouse assessed as mouse survival rate at 3.7 mg/kg administered once daily via oral gavage for 4 consecutive days beginning 1 hr after infection measured on day 7 post infection relative to control; how it was run: as §1
Plasmodium berghei [12] = experiment: Antimalarial activity against Plasmodium berghei infected in Swiss Webster mouse assessed as mouse survival rate at 3.7 mg/kg administered once daily via oral gavage for 4 consecutive days beginning 1 hr after infection measured on day 4 post infection relative to control; how it was run: as §1
Plasmodium berghei [13] = experiment: Antimalarial activity against Plasmodium berghei infected in Swiss Webster mouse assessed as mouse survival rate at 100 mg/kg administered once daily via oral gavage for 4 consecutive days beginning 1 hr after infection measured on day 7 post infection relative to control; how it was run: as §2
Plasmodium berghei [14] = experiment: Antimalarial activity against Plasmodium berghei infected in Swiss Webster mouse assessed as mouse survival rate at 1.2 mg/kg administered once daily via oral gavage for 4 consecutive days beginning 1 hr after infection measured on day 4 post infection relative to control; how it was run: as §2
Plasmodium berghei [15] = experiment: Antimalarial activity against Plasmodium berghei infected in Swiss Webster mouse assessed as mouse survival rate at 100 mg/kg administered once daily via oral gavage for 4 consecutive days beginning 1 hr after infection measured on day 11 post infection relative to control; how it was run: as §2
Plasmodium berghei [16] = experiment: Antimalarial activity against Plasmodium berghei infected in Swiss Webster mouse assessed as mouse survival rate at 11 mg/kg administered once daily via oral gavage for 4 consecutive days beginning 1 hr after infection measured on day 4 post infection relative to control; how it was run: as §1
Plasmodium berghei [17] = experiment: Antimalarial activity against Plasmodium berghei infected in Swiss Webster mouse assessed as mouse survival rate at 33 mg/kg administered once daily via oral gavage for 4 consecutive days beginning 1 hr after infection measured on day 7 post infection relative to control; how it was run: as §1
Plasmodium berghei [18] = experiment: Antimalarial activity against Plasmodium berghei infected in Swiss Webster mouse assessed as mouse survival rate at 100 mg/kg administered once daily via oral gavage for 4 consecutive days beginning 1 hr after infection measured on day 5 post infection relative to control; how it was run: as §2
Plasmodium berghei [19] = experiment: Antimalarial activity against Plasmodium berghei infected in Swiss Webster mouse assessed as mouse survival rate administered once daily via oral gavage for 4 consecutive days beginning 1 hr after infection measured on day 4 post infection; how it was run: as §2
Plasmodium berghei [20] = experiment: Antimalarial activity against Plasmodium berghei infected in Swiss Webster mouse assessed as mouse survival rate at 11 mg/kg administered once daily via oral gavage for 4 consecutive days beginning 1 hr after infection measured on day 8 post infection relative to control; how it was run: as §1
Plasmodium berghei [21] = experiment: Antimalarial activity against Plasmodium berghei infected in Swiss Webster mouse assessed as mouse survival rate at 100 mg/kg administered once daily via oral gavage for 4 consecutive days beginning 1 hr after infection measured on day 14 post infection relative to control; how it was run: as §2
Plasmodium falciparum = experiment: Antimalarial activity against Plasmodium falciparum 3D7 0087/N9 infected in NOD/SCID IL2R gamma null mouse assessed as reduction in parasitemia administered once daily via oral gavage for 4 consecutive days measured on day 4 post infection; conditions: 3D7 0087/N9, po, 96 h
How it was run: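 Human-erythrocyte-engrafted NODscidIL2Rγnull mice carrying P. falciparum Pf3D70087/N9 in peripheral blood; compound given orally once daily for four consecutive days.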

Question: For `Cc1c(Oc2cnc(C(=O)N[C@@H](CO)CC(F)(F)F)cn2)ccc2c1B(O)OC2`, which survival at 33 mg/kg (Plasmodium berghei [1]) is on record?
Answer: Its survival at 33 mg/kg is 60%.

Question: And the survival at 33 mg/kg (Plasmodium berghei [2])?
Answer: Its survival at 33 mg/kg is 100%.

Question: What about the survival at 11 mg/kg (Plasmodium berghei [3]) of the same molecule?
Answer: Its survival at 11 mg/kg is 100%.

Question: And the survival at 33 mg/kg (Plasmodium berghei [4])?
Answer: Its survival at 33 mg/kg is 100%.

Question: And the survival at 33 mg/kg (Plasmodium berghei [5])?
Answer: Its survival at 33 mg/kg is 100%.

Question: What about the survival at 1.2 mg/kg (Plasmodium berghei [6]) of the same molecule?
Answer: The survival at 1.2 mg/kg was 100%.

Question: What about the survival at 3.7 mg/kg (Plasmodium berghei [7]) of the same molecule?
Answer: The survival at 3.7 mg/kg was 100%.

Question: And the survival at 33 mg/kg (Plasmodium berghei [8])?
Answer: The survival at 33 mg/kg was 100%.

Question: What about the survival at 100 mg/kg (Plasmodium berghei [9]) of the same molecule?
Answer: Its survival at 100 mg/kg is 100%.

Question: And the survival at 33 mg/kg (Plasmodium berghei [10])?
Answer: The survival at 33 mg/kg was 100%.

Question: What about the survival at 3.7 mg/kg (Plasmodium berghei [11]) of the same molecule?
Answer: Its survival at 3.7 mg/kg is 0%.

Question: What about the survival at 3.7 mg/kg (Plasmodium berghei [12]) of the same molecule?
Answer: Its survival at 3.7 mg/kg is 100%.

Question: What about the survival at 100 mg/kg (Plasmodium berghei [13]) of the same molecule?
Answer: The survival at 100 mg/kg was 100%.

Question: What about the survival at 1.2 mg/kg (Plasmodium berghei [14]) of the same molecule?
Answer: Its survival at 1.2 mg/kg is 100%.

Question: And the survival at 100 mg/kg (Plasmodium berghei [15])?
Answer: Its survival at 100 mg/kg is 0%.

Question: And the survival at 11 mg/kg (Plasmodium berghei [16])?
Answer: The survival at 11 mg/kg was 100%.

Question: What about the survival at 33 mg/kg (Plasmodium berghei [17]) of the same molecule?
Answer: Its survival at 33 mg/kg is 100%.

Question: And the survival at 100 mg/kg (Plasmodium berghei [18])?
Answer: Its survival at 100 mg/kg is 100%.

Question: And the ED90 (Plasmodium berghei [19])?
Answer: The ED90 was 7.3 mg/kg.

Question: For `Cc1c(Oc2cnc(C(=O)NC(C)CO)cn2)ccc2c1B(O)OC2` (configuration not stated), which survival at 33 mg/kg (Plasmodium berghei [2]) is on record?
Answer: Its survival at 33 mg/kg is 100%.

Question: And the survival at 11 mg/kg (Plasmodium berghei [3])?
Answer: Its survival at 11 mg/kg is 40%.

Question: And the survival at 33 mg/kg (Plasmodium berghei [4])?
Answer: Its survival at 33 mg/kg is 100%.

Question: And the survival at 33 mg/kg (Plasmodium berghei [5])?
Answer: Its survival at 33 mg/kg is 0%.

Question: And the survival at 33 mg/kg (Plasmodium berghei [8])?
Answer: The survival at 33 mg/kg was 100%.

Question: And the survival at 100 mg/kg (Plasmodium berghei [9])?
Answer: The survival at 100 mg/kg was 100%.

Question: What about the survival at 100 mg/kg (Plasmodium berghei [13]) of the same molecule?
Answer: The survival at 100 mg/kg was 100%.

Question: What about the survival at 100 mg/kg (Plasmodium berghei [15]) of the same molecule?
Answer: The survival at 100 mg/kg was 40%.

Question: What about the survival at 11 mg/kg (Plasmodium berghei [20]) of the same molecule?
Answer: Its survival at 11 mg/kg is 0%.

Question: What about the survival at 11 mg/kg (Plasmodium berghei [16]) of the same molecule?
Answer: The survival at 11 mg/kg was 100%.

Question: And the survival at 33 mg/kg (Plasmodium berghei [17])?
Answer: Its survival at 33 mg/kg is 100%.

Question: And the survival at 100 mg/kg (Plasmodium berghei [18])?
Answer: The survival at 100 mg/kg was 100%.

Question: And the ED90 (Plasmodium berghei [19])?
Answer: Its ED90 is 44.3 mg/kg.

Question: `CCC[C@H](CO)NC(=O)c1cnc(Oc2ccc3c(c2C)B(O)OC3)cn1` was tested. Which survival at 100 mg/kg (Plasmodium berghei [21]) did it give?
Answer: Its survival at 100 mg/kg is 0%.

Question: What about the survival at 33 mg/kg (Plasmodium berghei [2]) of the same molecule?
Answer: Its survival at 33 mg/kg is 100%.

Question: What about the ED90 (Plasmodium falciparum) of the same molecule?
Answer: Its ED90 is 2.5 mg/kg.

Question: And the survival at 11 mg/kg (Plasmodium berghei [3])?
Answer: The survival at 11 mg/kg was 100%.

Question: What about the survival at 33 mg/kg (Plasmodium berghei [4]) of the same molecule?
Answer: Its survival at 33 mg/kg is 100%.

Question: What about the survival at 33 mg/kg (Plasmodium berghei [5]) of the same molecule?
Answer: The survival at 33 mg/kg was 100%.

Question: And the survival at 1.2 mg/kg (Plasmodium berghei [6])?
Answer: The survival at 1.2 mg/kg was 100%.

Question: What about the survival at 3.7 mg/kg (Plasmodium berghei [7]) of the same molecule?
Answer: Its survival at 3.7 mg/kg is 100%.

Question: What about the survival at 33 mg/kg (Plasmodium berghei [8]) of the same molecule?
Answer: Its survival at 33 mg/kg is 100%.

Question: What about the survival at 100 mg/kg (Plasmodium berghei [9]) of the same molecule?
Answer: The survival at 100 mg/kg was 100%.

Question: And the survival at 33 mg/kg (Plasmodium berghei [10])?
Answer: Its survival at 33 mg/kg is 0%.

Question: And the survival at 3.7 mg/kg (Plasmodium berghei [11])?
Answer: The survival at 3.7 mg/kg was 0%.

Question: And the survival at 3.7 mg/kg (Plasmodium berghei [12])?
Answer: The survival at 3.7 mg/kg was 100%.

Question: What about the survival at 100 mg/kg (Plasmodium berghei [13]) of the same molecule?
Answer: Its survival at 100 mg/kg is 100%.

Question: What about the survival at 1.2 mg/kg (Plasmodium berghei [14]) of the same molecule?
Answer: The survival at 1.2 mg/kg was 100%.

Question: And the survival at 100 mg/kg (Plasmodium berghei [15])?
Answer: The survival at 100 mg/kg was 20%.

Question: And the survival at 11 mg/kg (Plasmodium berghei [16])?
Answer: Its survival at 11 mg/kg is 100%.

Question: What about the survival at 33 mg/kg (Plasmodium berghei [17]) of the same molecule?
Answer: Its survival at 33 mg/kg is 100%.

Question: And the survival at 100 mg/kg (Plasmodium berghei [18])?
Answer: The survival at 100 mg/kg was 100%.

Question: What about the ED90 (Plasmodium berghei [19]) of the same molecule?
Answer: Its ED90 is 11.7 mg/kg.
